Source: ChEMBL document CHEMBL4334471, “Discovery of 1,8-disubstituted-[1,2,3]triazolo[4,5-c]quinoline derivatives as a new class of Hippo signaling pathway inhibitors” (Bioorg Med Chem Lett, 2019)
The source made the active and inactive calls. The rule behind the calls is not given here.

Assays:
A549 [1] = assay: Inhibition of hippo signalling protein in human A549 cells cotransfected with CTGF promoter-driven firefly luciferase and CMV promoter-driven renilla luciferase gene assessed as increase in CTGF expression at 10 uM incubated for 24 hrs by dual-luciferase gene assay relative to control
A549 [2] = assay: Inhibition of hippo signalling protein in human A549 cells assessed as increase in CTGF mRNA expression level at 10 uM incubated for 24 hrs by qRT-PCR analysis; format: cell-based
In short: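 A549-CTGF cells were exposed to compound or 0.1% DMSO for 24 h before total RNA extraction. Endogenous CTGF mRNA was quantified by real-time PCR. Data were mean ± SEM (n=4) and compared by Student's t-test.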

[3] = target: Transcriptional coactivator YAP1 (Homo sapiens) (UniProt P46937); assay: Induction of YAP nuclear translocation in human A549 cells at 10 uM incubated for 8 hrs by immunofluorescence based confocal microscopy; format: cell-based
In short: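 A549-CTGF reporter cells were treated for 8 h at 10 µM, with 0.1% DMSO as vehicle control. Cells were then fixed, permeabilized and probed with anti-YAP antibody. DAPI stained the nuclei, and YAP localization was imaged by immunofluorescence.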

A549 [4] = assay: Inhibition of hippo signalling protein in human A549 cells cotransfected with CTGF promoter-driven firefly luciferase and CMV promoter-driven renilla luciferase gene incubated for 24 hrs by dual-luciferase gene assay; format: cell-based
In short: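 Dual-luciferase reporter read-out in A549-CTGF cells after 24 h culture with compound. Firefly luciferase is expressed relative to DMSO-treated cells, set as 1. Screening used 10 µM. Values are mean ± SEM of three independent experiments.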

Chain of Transcriptional coactivator YAP1 (Homo sapiens) (P46937 whole entry): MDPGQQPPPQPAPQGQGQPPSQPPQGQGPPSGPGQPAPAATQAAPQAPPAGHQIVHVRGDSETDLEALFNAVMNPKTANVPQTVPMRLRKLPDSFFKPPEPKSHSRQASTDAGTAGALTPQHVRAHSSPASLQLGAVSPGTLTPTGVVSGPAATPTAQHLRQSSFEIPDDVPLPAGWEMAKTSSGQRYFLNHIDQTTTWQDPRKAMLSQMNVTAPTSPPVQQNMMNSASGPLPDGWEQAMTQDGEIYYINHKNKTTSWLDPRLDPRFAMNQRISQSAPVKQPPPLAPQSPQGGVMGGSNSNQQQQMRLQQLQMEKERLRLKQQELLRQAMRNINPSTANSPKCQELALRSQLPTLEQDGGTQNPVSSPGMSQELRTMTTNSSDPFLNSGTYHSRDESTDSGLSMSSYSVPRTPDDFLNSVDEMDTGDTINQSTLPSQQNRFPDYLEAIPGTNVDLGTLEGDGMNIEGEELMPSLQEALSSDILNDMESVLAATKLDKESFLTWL

| Compound | fold change (FC) (A549 [1]) | other results |
| --- | --- | --- |
| C[C@@H](c1ccccc1)n1nnc2cnc3ccc(-c4ccc(N(C)C)nc4)cc3c21 | 1.19 |  |
| CC(C)n1nnc2cnc3ccc(-c4cnc5[nH]ccc5c4)cc3c21 | 3.38 |  |
| C[C@H](c1ccc(F)cc1)n1nnc2cnc3ccc(-c4cnc5[nH]ccc5c4)cc3c21 | 4.92 |  |
| COc1cccc([C@@H](C)n2nnc3cnc4ccc(-c5cnc6[nH]ccc6c5)cc4c32)c1 | 2.22 |  |
| C[C@@H](c1ccccc1)n1nnc2cnc3ccc(-c4ccnc(N)c4)cc3c21 | 2.01 |  |
| Cn1nnc2cnc3ccc(-c4cnc5[nH]ccc5c4)cc3c21 | 0.55 |  |
| C[C@@H](c1ccccc1)n1nnc2cnc3ccc(-c4ccc(N)cc4)cc3c21 | 2.24 |  |
| CC[C@H](c1ccccc1)n1nnc2cnc3ccc(-c4cnc5[nH]ccc5c4)cc3c21 | 3.72 |  |
| C[C@@H](c1ccccc1)n1nnc2cnc3ccc(-c4c[nH]c5ncccc45)cc3c21 | 1.11 |  |
| COc1cccc([C@H](C)n2nnc3cnc4ccc(-c5cnc6[nH]ccc6c5)cc4c32)c1 | 3.13 |  |
| C[C@H](c1ccccc1)n1nnc2cnc3ccc(-c4cnc5[nH]ccc5c4)cc3c21 | 8.1 |  |
| C[C@@H](c1ccc(F)cc1)n1nnc2cnc3ccc(-c4cnc5[nH]ccc5c4)cc3c21 | 6.51 |  |
| C[C@@H](c1ccccc1)n1nnc2cnc3ccc(-c4ccc(C#N)nc4)cc3c21 | 1.94 |  |
| C[C@@H](c1ccccc1)n1nnc2cnc3ccc(-c4cnc(N)nc4)cc3c21 | 3.49 |  |
| C[C@@H](c1ccccc1)n1nnc2cnc3ccc(-c4ccc(N)nc4)cc3c21 | 9.09 |  |
| C[C@H](c1cccc(F)c1)n1nnc2cnc3ccc(-c4cnc5[nH]ccc5c4)cc3c21 | 2.1 |  |
| C[C@@H](c1cccc(F)c1)n1nnc2cnc3ccc(-c4cnc5[nH]ccc5c4)cc3c21 | 4.91 |  |
| C[C@@H](c1ccccc1)n1nnc2cnc3ccc(-c4ccc5[nH]ccc5c4)cc3c21 | 4.6 |  |
| CC[C@@H](c1ccccc1)n1nnc2cnc3ccc(-c4cnc5[nH]ccc5c4)cc3c21 | 8.06 |  |
| C[C@@H](c1ccccc1)n1nnc2cnc3ccc(-c4ccnc5[nH]ccc45)cc3c21 | 0.549 |  |
| C[C@@H](c1ccccc1)n1nnc2cnc3ccc(-c4ccc(Cl)nc4)cc3c21 | 1.24 |  |
| C[C@@H](c1ccccc1)n1nnc2cnc3ccc(-c4ccccc4)cc3c21 | 1.43 |  |
| COc1ccc(-c2ccc3ncc4nnn([C@@H](C)c5ccccc5)c4c3c2)cn1 | 0.996 |  |
| Fc1ccc(-n2nnc3cnc4ccc(-c5cnc6[nH]ccc6c5)cc4c32)cc1 | 3.44 |  |
| C[C@@H](c1ccccc1)n1nnc2cnc3ccc(-c4ccc(N)c(Cl)c4)cc3c21 | 1.73 |  |
| CN1C(=O)c2sccc2N(C)c2nc(Nc3ccc(S(N)(=O)=O)cc3)ncc21 | 4.92 | inhibition (A549 [2]): Active; Activity [3]: Active; inhibition (A549 [4]): Dose-dependent effect |
| C[C@@H](c1ccccc1)n1nnc2cnc3ccc(-c4ccc(N5CCOCC5)nc4)cc3c21 | 1.06 |  |
| Fc1ccc(Cn2nnc3cnc4ccc(-c5cnc6[nH]ccc6c5)cc4c32)cc1 | 3.87 |  |
